# Reference: ChEMBL document CHEMBL1926589, “2-Anilinonicotinyl linked 2-aminobenzothiazoles and [1,2,4]triazolo[1,5-b] [1,2,4]benzothiadiazine conjugates as potential mitochondrial apoptotic inducers” (Bioorg Med Chem, 2011)
# Activity calls are given as the source filed them. The rule behind the calls is not given here.
# Tests used:
# HL-60 [1] = assay: Induction of apoptosis in human HL60 cells assessed as decrease in mitochondrial membrane potential at 1 uM after 24 hrs using rhodamine 123 staining by flow cytometry; assay type: functional
# Outline: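 HL-60 cells (1 x 10^5 per 1.5 mL) treated 24 h, then stained with rhodamine-123 (5 µg/mL final) for 1 h. Washed, and propidium iodide (5 µg/mL) added just before reading. FL-1 fluorescence from 10,000 events; percentage of low Rh-123 cells taken as loss of membrane potential. Mean ± SD, n=3.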
# SW-620 = assay: Growth inhibition of human SW620 cells at 10 uM by sulforhodamine B assay; assay type: functional; details: read-out: GI
# Outline: (§1)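 Single-dose 10 µM screen by sulforhodamine B assay, reported as percent inhibition of cell proliferation. Cells grown in medium with 10% heat-inactivated FBS at 37 °C, 5% CO2, and treated at about 70% confluence or in log phase. Compounds dissolved in DMSO; controls received vehicle (<0.5% v/v).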
# HL-60 [2] = assay: Induction of apoptosis in human HL60 cells assessed as early apoptotic cells at 1 uM after 24 hrs using Annexin V-FITC and propidium iodide staining by flow cytometry relative to control; assay type: functional
# Outline: (§2)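 HL-60 cells (1 x 10^5 per 1.5 mL) treated 24 h, washed twice in PBS and stained in binding buffer with annexin V-FITC and PI. Flow cytometry with FITC in FL-1 (530 nm) and PI in FL-2 (585 nm), using quadrant statistics: lower right taken as apoptotic, upper right as post-apoptotic necrotic. Representative of three independent experiments.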
# HL-60 [3] = assay: Induction of apoptosis in human HL60 cells assessed as non-viable necrotic cells at 1 uM after 24 hrs using Annexin V-FITC and propidium iodide staining by flow cytometry relative to control; assay type: functional; outline: as §2
# HCT-15 = assay: Growth inhibition of human HCT15 cells at 10 uM by sulforhodamine B assay; assay type: functional; details: read-out: GI; outline: as §1
# HL-60 [4] = assay: Induction of apoptosis in human HL60 cells assessed as DNA ladder formation at 10 uM after 24 hrs by agarose gel electrophoresis; assay type: functional, cell-based
# Outline: (§3)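 Cells treated 24 h, then 2 x 10^6 cells lysed (Triton X-100 buffer, pH 8.0) with RNase at 37 °C for 90 min and proteinase-K at 50 °C for 1 h. DNA phenol/chloroform-extracted and ethanol-precipitated, then run on 1.8% agarose at 50 V for 1.5 h in TAE. Ladders viewed under UV.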
# HL-60 [5] = assay: Induction of apoptosis in human HL60 cells assessed as increase of reactive oxygen species level at 1 uM after 24 hrs using DCFH-DA fluorescent dye based flow cytometric analysis relative to control; assay type: functional
# Outline: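 HL-60 cells (1 x 10^5 per 1.5 mL) treated 24 h, then loaded with 10 µM H2DCFDA for 30 min at 37 °C. Washed twice in PBS and read in FL-1 (530 nm). Percentage of DCF-positive cells determined; mean ± SD of three experiments.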
# HL-60 [6] = assay: Cell cycle arrest in human HL60 cells assessed as accumulation at G2/M phase at 1 uM after 24 hrs using propidium iodide staining by flow cytometry; assay type: functional, cell-based
# Outline: (§4)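 HL-60 cells (1 x 10^5 per 1.5 mL) treated 24 h, then fixed in 70% cold ethanol at −20 °C overnight. RNase digestion (400 µg/ml) at 37 °C for 45 min, then propidium iodide (10 µg/ml) for 30 min. Flow cytometry on 10,000 events, FL2-A vs FL2-W, with doublet discrimination. Sub-G0 (hypodiploid) peak taken as apoptotic cells. Mean ± SD of three independent experiments.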
# SiHa [7] = assay: Induction of apoptosis in human SiHa cells assessed as DNA ladder formation at 10 uM after 24 hrs by agarose gel electrophoresis; assay type: functional, cell-based; outline: as §3
# HL-60 [8] = assay: Inhibition of NF-kappaB expression in human HL60 cells at 1 uM after 24 hrs by Western blotting; assay type: functional, cell-based
# Outline: (§5)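 HL-60 cells treated 24 h and lysed in RIPA buffer on ice; protein measured by Bradford against a BSA standard. 50 µg resolved by SDS-PAGE and transferred to PVDF, blocked in 5% milk/TBST, then primary antibodies 1:1000 for 2 h and HRP secondary 1:1000 for 1 h. ECL detection with β-actin as loading control; bands quantified by densitometry.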
# HL-60 [9] = assay: Inhibition of Bcl-2 expression in human HL60 cells at 1 uM after 24 hrs by Western blotting; assay type: functional, cell-based; outline: as §5
# HL-60 [10] = assay: Induction of apoptosis in human HL60 cells assessed as caspase3 activation using DEVD-AFC as substrate at 1 uM after 24 hrs by fluorimetry relative to control; assay type: functional
# Outline: (§6)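 HL-60 cells (2 x 10^6) treated 24 h, washed and lysed. Caspase-3, -8 and -9 activities in lysates measured fluorometrically with a commercial caspase fluorescent assay kit. Two independent experiments, each in duplicate.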
# HL-60 [11] = assay: Induction of NO production in human HL60 cells at 1 uM after 24 hrs using DAF-2DA fluorescent dye based flow cytometric analysis; assay type: functional, cell-based
# Outline: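 HL-60 cells (1 x 10^5 per 1.5 mL) preloaded 30 min with 10 µM DAF-2-DA before treatment. After 24 h exposure, cells were washed and read by flow cytometry in FL-1 as NO-positive population. Mean ± SD of three independent experiments.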
# SiHa [12] = assay: Growth inhibition of human SiHa cells after 48 hrs by MTT assay; assay type: functional, cell-based
# HEp-2 = assay: Growth inhibition of human Hep2 cells at 10 uM by sulforhodamine B assay; assay type: functional; details: read-out: GI; outline: as §1
# HL-60 [13] = assay: Induction of apoptosis in human HL60 cells assessed as late apoptotic cells at 1 uM after 24 hrs using Annexin V-FITC and propidium iodide staining by flow cytometry relative to control; assay type: functional; outline: as §2
# HL-60 [14] = assay: Cell cycle arrest in human HL60 cells assessed as accumulation at G1 phase at 1 uM after 24 hrs using propidium iodide staining by flow cytometry; assay type: functional, cell-based; outline: as §4
# OVCAR-5 = assay: Growth inhibition of human OVCAR5 cells at 10 uM by sulforhodamine B assay; assay type: functional; details: read-out: GI; outline: as §1
# HL-60 [15] = assay: Induction of apoptosis in human HL60 cells assessed as DNA ladder formation at 1 uM after 24 hrs by agarose gel electrophoresis; assay type: functional, cell-based; outline: as §3
# SK-N-SH = assay: Growth inhibition of human SK-N-SH cells at 10 uM by sulforhodamine B assay; assay type: functional; details: read-out: GI; outline: as §1
# HL-60 [16] = assay: Induction of apoptosis in human HL60 cells assessed as caspase8 activation using IETD-AFC as substrate at 1 uM after 24 hrs by fluorimetry relative to control; assay type: functional; outline: as §6
# IMR-32 = assay: Growth inhibition of human IMR32 cells at 10 uM by sulforhodamine B assay; assay type: functional; details: read-out: GI; outline: as §1
# HeLa = assay: Induction of apoptosis in human HeLa cells assessed as DNA ladder formation at 10 uM after 24 hrs by agarose gel electrophoresis; assay type: functional, cell-based; outline: as §3
# [17] = Therapeutic ratio of IC50 for african green monkey CV1 cells to IC50 for human HL60 cells; assay type: ADME, cell-based, HL-60; details: CV1 cells and HL60 cells, read-out: Ratio IC50
# SiHa [18] = assay: Growth inhibition of human SiHa cells at 10 uM by sulforhodamine B assay; assay type: functional; details: read-out: GI; outline: as §1
# HL-60 [19] = assay: Growth inhibition of human HL60 cells after 48 hrs by MTT assay; assay type: functional, cell-based; details: HL-60, 48 h
# [20] = Growth inhibition of human 502713 cells at 10 uM by sulforhodamine B assay; assay type: functional; details: read-out: GI; outline: as §1
# HL-60 [21] = assay: Induction of apoptosis in human HL60 cells assessed as caspase9 activation using LEHD-AMC as substrate at 1 uM after 24 hrs by fluorimetry relative to control; assay type: functional; outline: as §6
# A549 = assay: Growth inhibition of human A549 cells at 10 uM by sulforhodamine B assay; assay type: functional; details: read-out: GI; outline: as §1
# HL-60 [22] = assay: Cell cycle arrest in human HL60 cells assessed as accumulation at sub-G0 phase measuring DNA damage at 1 uM after 24 hrs using propidium iodide staining by flow cytometry (reference value: 1%); assay type: functional; outline: as §4
# CV-1 = assay: Growth inhibition of african green monkey CV1 cells after 48 hrs by MTT assay; assay type: cell-based; details: Chlorocebus aethiops, CV-1, 48 h
# HL-60 [23] = assay: Inhibition of survivin expression in human HL60 cells at 1 uM after 24 hrs by Western blotting; assay type: functional, cell-based; outline: as §5
# DU-145 = assay: Growth inhibition of human DU145 cells at 10 uM by sulforhodamine B assay; assay type: functional; details: read-out: GI; outline: as §1
# HL-60 [24] = assay: Induction of apoptosis in human HL60 cells assessed as PARP cleavage at 1 uM after 24 hrs by Western blotting; assay type: functional, cell-based; outline: as §5
# HL-60 [25] = assay: Cell cycle arrest in human HL60 cells assessed as accumulation at S phase at 1 uM after 24 hrs using propidium iodide staining by flow cytometry; assay type: functional, cell-based; outline: as §4
# HL-60 [26] = assay: Inhibition of HSP-90 expression in human HL60 cells at 1 uM after 24 hrs by Western blotting; assay type: functional, cell-based; outline: as §5
compound,measurement,setting,value
O=C(Nc1nc2ccc([N+](=O)[O-])cc2s1)c1cccnc1Nc1ccc(F)cc1,Activity,HL-60 [1],Active
same,inhibition of growth at 10 µM,SW-620,67%
same,Activity,HL-60 [2],9%
same,Activity,HL-60 [3],45%
same,inhibition of growth at 10 µM,HCT-15,55%
same,Activity,HL-60 [4],Active
same,Activity,HL-60 [5],16%
same,Activity,HL-60 [6],inactive
same,Activity,SiHa [7],inactive
same,inhibition,HL-60 [8],inactive
same,inhibition,HL-60 [9],inactive
same,Activity,HL-60 [10],inactive
same,Activity,HL-60 [11],inactive
same,IC50,SiHa [12],7 µM
same,inhibition of growth at 10 µM,HEp-2,52%
same,Activity,HL-60 [13],5%
same,Activity,HL-60 [14],inactive
same,inhibition of growth at 10 µM,OVCAR-5,53%
same,Activity,HL-60 [15],Active
same,inhibition of growth at 10 µM,SK-N-SH,63%
same,Activity,HL-60 [16],inactive
same,inhibition of growth at 10 µM,IMR-32,33%
same,Activity,HeLa,inactive
same,selectivity ratio,[17],50
same,inhibition of growth at 10 µM,SiHa [18],23%
same,IC50,HL-60 [19],0.3 µM
same,inhibition of growth at 10 µM,[20],66%
same,Activity,HL-60 [21],inactive
same,inhibition of growth at 10 µM,A549,18%
same,Activity,HL-60 [22],60%
same,IC50,CV-1,15 µM
same,inhibition,HL-60 [23],Active
same,inhibition of growth at 10 µM,DU-145,51%
same,Activity,HL-60 [24],Active
same,Activity,HL-60 [25],inactive
same,inhibition,HL-60 [26],Active
